Measurements: ChEMBL document CHEMBL4049392, “New azole derivatives showing antimicrobial effects and their mechanism of antifungal activity by molecular modeling studies” (Eur J Med Chem, 2017)
Converted amounts (≈) assume the structure as drawn.

How the values were obtained:
Candida parapsilosis = assay: Anti-fungal activity against Candida parapsilosis ATCC 90018 after 48 hrs by broth microdilution method; format: functional; settings: Lodderomyces parapsilosis, ATCC 90018, 48 h
Method in brief: (§1)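 CLSI broth microdilution in RPMI 1640 (with glutamine, without bicarbonate) buffered to pH 7.0 with MOPS. Inoculum was prepared from 24 h Sabouraud dextrose agar subcultures, final 0.5 to 2.5 10^3 cfu/mL. Twofold dilutions were made from DMSO stocks. Incubated 35 °C for 48 h. MIC was the lowest concentration with no visible growth; for the fluconazole reference, MIC was taken at about 80% growth inhibition versus control.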

Pichia kudriavzevii = assay: Anti-fungal activity against Candida krusei ATCC 6258 after 48 hrs by broth microdilution method; format: functional; settings: ATCC 6258, 48 h; method in brief: as §1
Escherichia coli = assay: Antibacterial activity against Escherichia coli ATCC 25922 after 18 to 24 hrs by broth microdilution method; format: functional
Method in brief: (§2)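 CLSI broth microdilution in Mueller Hinton broth, with inoculum from 24 h Mueller Hinton agar subcultures, final about 5 10^5 cfu/mL. Compounds were dissolved in DMSO and tested as twofold dilutions in wells. Plates were incubated at 35 °C for 18–24 h. MIC was read as the lowest concentration completely inhibiting visible growth. Ciprofloxacin was the reference.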

Staphylococcus aureus = assay: Antibacterial activity against Staphylococcus aureus ATCC 29213 after 18 to 24 hrs by broth microdilution method; format: functional; method in brief: as §2
Candida albicans = assay: Anti-fungal activity against Candida albicans ATCC 90028 after 48 hrs by broth microdilution method; format: functional; settings: ATCC 90028, 48 h; method in brief: as §1
Pseudomonas aeruginosa = assay: Antibacterial activity against Pseudomonas aeruginosa ATCC 27853 after 18 to 24 hrs by broth microdilution method; format: functional; method in brief: as §2
Enterococcus faecalis = assay: Antibacterial activity against Enterococcus faecalis ATCC 29212 after 18 to 24 hrs by broth microdilution method; format: functional; method in brief: as §2
[1] = Cytotoxicity against human U937 cells assessed as cell viability at 10 to 100 ug/ml after 48 hrs by MTT assay relative to control; format: cell-based, U-937; settings: read-out: Activity
Method in brief: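 U937 human monocytic cells, 4 10^3 per well in RPMI-1640 with 10% FBS, L-glutamine, penicillin and streptomycin, at 37 °C and 5% CO2. Compounds in DMSO were added at five final concentrations for 48 h, in triplicate. MTT was added for 4 h, formazan was dissolved overnight in SDS/23% DMF, and OD was read at 570 nm. Results are % reduction in viable cells versus control.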

Nakaseomyces glabratus = assay: Anti-fungal activity against drug-resistant Candida glabrata after 48 hrs by broth microdilution method; format: functional
Method in brief: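 Clinical resistant C. glabrata isolate, stored frozen in glycerol and subcultured twice on Sabouraud dextrose agar. CLSI broth microdilution in RPMI 1640 (glutamine, no bicarbonate) buffered to pH 7.0 with MOPS. Inoculum from 24 h subcultures, final 0.5 to 2.5 x10^3 cfu/mL. DMSO-dissolved compounds in twofold dilutions, 35 C for 48 h. MIC is the lowest concentration giving complete visual growth inhibition; fluconazole reference read at about 80% inhibition.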

Row | SMILES | MIC (Candida parapsilosis) | MIC (Pichia kudriavzevii) | MIC (Escherichia coli) | MIC (Staphylococcus aureus) | MIC (Candida albicans) | MIC (Pseudomonas aeruginosa) | MIC (Enterococcus faecalis) | viability at 48 h [1] | MIC (Nakaseomyces glabratus)
1 | OC(Cn1ccnc1)c1ccccc1 (centres undefined) | 256 µg/mL (≈ 1360 µM) | 256 µg/mL (≈ 1360 µM) | 512 µg/mL (≈ 2720 µM) | 1020 µg/mL (≈ 5440 µM) | 256 µg/mL (≈ 1360 µM) | 512 µg/mL (≈ 2720 µM) | 512 µg/mL (≈ 2720 µM) |  | 
2 | OC(Cn1ccnc1)c1ccc(Cl)cc1 (centres undefined) | 128 µg/mL (≈ 575 µM) | 256 µg/mL (≈ 1150 µM) | 256 µg/mL (≈ 1150 µM) | 64 µg/mL (≈ 287 µM) | 128 µg/mL (≈ 575 µM) | 256 µg/mL (≈ 1150 µM) | 128 µg/mL (≈ 575 µM) |  | 
3 | CC(=O)OC(Cn1ccnc1)c1ccccc1.Cl (centres undefined) | 64 µg/mL | 128 µg/mL | 512 µg/mL | 1020 µg/mL | 128 µg/mL | 256 µg/mL | 256 µg/mL |  | 
4 | Cl.O=C(Cc1ccccc1)OC(Cn1ccnc1)c1ccc(Cl)cc1 (centres undefined) | 2 µg/mL | 4 µg/mL | 256 µg/mL | 16 µg/mL | 0.5 µg/mL | 256 µg/mL | 256 µg/mL | 70 to 80% | 4 µg/mL
5 | CCCC(CCC)C(=O)OC(Cn1ccnc1)c1ccc(Cl)cc1.Cl (centres undefined) | 64 µg/mL | 64 µg/mL | 512 µg/mL | 1020 µg/mL | 128 µg/mL | 256 µg/mL | 32 µg/mL |  | 
6 | CC(=O)CCC(=O)OC(Cn1ccnc1)c1ccc(Cl)cc1.Cl (centres undefined) | 16 µg/mL | 32 µg/mL | 512 µg/mL | 512 µg/mL | 64 µg/mL | 256 µg/mL | 256 µg/mL |  | 
7 | Cl.O=C(Cc1ccccc1)OC(Cn1ccnc1)c1ccccc1 (centres undefined) | 32 µg/mL | 128 µg/mL | 512 µg/mL | 128 µg/mL | 64 µg/mL | 128 µg/mL | 64 µg/mL |  | 
8 | CC(=O)CCC(=O)OC(Cn1ccnc1)c1ccccc1.Cl (centres undefined) | 256 µg/mL | 256 µg/mL | 512 µg/mL | 512 µg/mL | 256 µg/mL | 256 µg/mL | 128 µg/mL |  | 
9 | CCC(=O)OC(Cn1ccnc1)c1ccccc1.Cl (centres undefined) | 8 µg/mL | 32 µg/mL | 512 µg/mL | 1020 µg/mL | 64 µg/mL | 256 µg/mL | 128 µg/mL |  | 
10 | Cl.O=C(CCC(=O)c1ccccc1)OC(Cn1ccnc1)c1ccccc1 (centres undefined) | 32 µg/mL | 128 µg/mL | 512 µg/mL | 128 µg/mL | 16 µg/mL | 256 µg/mL | 64 µg/mL |  | 
11 | C/C=C/C=C/C(=O)OC(Cn1ccnc1)c1ccccc1.Cl (centres undefined) | 8 µg/mL | 32 µg/mL | 512 µg/mL | 512 µg/mL | 32 µg/mL | 256 µg/mL | 64 µg/mL |  | 
12 | Cl.O=C(CCC(=O)c1ccccc1)OC(Cn1ccnc1)c1ccc(Cl)cc1 (centres undefined) | 4 µg/mL | 16 µg/mL | 256 µg/mL | 8 µg/mL | 4 µg/mL | 256 µg/mL | 256 µg/mL | 70 to 80% | 32 µg/mL
13 | CCCC(=O)OC(Cn1ccnc1)c1ccccc1.Cl (centres undefined) | 16 µg/mL | 32 µg/mL | 512 µg/mL | 512 µg/mL | 64 µg/mL | 256 µg/mL | 128 µg/mL |  | 
14 | CCCCC(=O)OC(Cn1ccnc1)c1ccccc1.Cl (centres undefined) | 8 µg/mL | 32 µg/mL | 512 µg/mL | 256 µg/mL | 8 µg/mL | 256 µg/mL | 128 µg/mL |  | 32 µg/mL
15 | Cl.O=C(OC(Cn1ccnc1)c1ccccc1)C1CCCCC1 (centres undefined) | 16 µg/mL | 128 µg/mL | 512 µg/mL | 64 µg/mL | 16 µg/mL | 256 µg/mL | 32 µg/mL |  | 
16 | Cl.O=C(OC(Cn1ccnc1)c1ccccc1)c1ccccc1 (centres undefined) | 32 µg/mL | 64 µg/mL | 256 µg/mL | 64 µg/mL | 32 µg/mL | 256 µg/mL | 64 µg/mL |  | > 32 µg/mL
17 | Cl.O=C(OC(Cn1ccnc1)c1ccc(Cl)cc1)c1ccccc1 (centres undefined) | 2 µg/mL | 32 µg/mL | 512 µg/mL | 128 µg/mL | 4 µg/mL | 256 µg/mL | 512 µg/mL | 70 to 80% | 16 µg/mL
18 | Cl.O=C(/C=C/c1ccccc1)OC(Cn1ccnc1)c1ccc(Cl)cc1 (centres undefined) | 2 µg/mL | 16 µg/mL | 512 µg/mL | 1020 µg/mL | 4 µg/mL | 256 µg/mL | 256 µg/mL | 70 to 80% | 2 µg/mL
19 | Cl.O=C(CCCc1ccccc1)OC(Cn1ccnc1)c1ccc(Cl)cc1 (centres undefined) | 2 µg/mL | 8 µg/mL | 512 µg/mL | 128 µg/mL | 2 µg/mL | 512 µg/mL | 128 µg/mL | 70 to 80% | 8 µg/mL
20 | CC(C)CC(=O)OC(Cn1ccnc1)c1ccccc1.Cl (centres undefined) | 2 µg/mL | 32 µg/mL | 512 µg/mL | 256 µg/mL | 2 µg/mL | 256 µg/mL | 128 µg/mL |  | > 32 µg/mL
21 | CC(=O)OC(Cn1ccnc1)c1ccc(Cl)cc1.Cl (centres undefined) | 8 µg/mL | 32 µg/mL | 512 µg/mL | 256 µg/mL | 64 µg/mL | 256 µg/mL | 256 µg/mL |  | 
22 | CCCC(CCC)C(=O)OC(Cn1ccnc1)c1ccccc1.Cl (centres undefined) | 32 µg/mL | 32 µg/mL | 512 µg/mL | 16 µg/mL | 32 µg/mL | 256 µg/mL | 32 µg/mL |  | > 32 µg/mL
23 | Cl.O=C(CCCc1ccccc1)OC(Cn1ccnc1)c1ccccc1 (centres undefined) | 4 µg/mL | 32 µg/mL | 1020 µg/mL | 8 µg/mL | 4 µg/mL | 256 µg/mL | 128 µg/mL |  | > 32 µg/mL
24 | O=C(O)c1cn(C2CC2)c2cc(N3CCNCC3)c(F)cc2c1=O [CIPROFLOXACIN] |  |  | 0.005 µg/mL (≈ 0.0151 µM) | 0.5 µg/mL (≈ 1.51 µM) |  | 1.5 µg/mL (≈ 4.53 µM) | 1.5 µg/mL (≈ 4.53 µM) |  | 
25 | OC(Cn1cncn1)(Cn1cncn1)c1ccc(F)cc1F [FLUCONAZOLE] | 0.25 µg/mL (≈ 0.816 µM) | 16 µg/mL (≈ 52.2 µM) |  |  | 0.25 µg/mL (≈ 0.816 µM) |  |  |  | 32 µg/mL (≈ 104 µM)
